ChEMBL document CHEMBL2034874, “5-acetyl-2-arylbenzimidazoles as antiviral agents. Part 4” (Eur J Med Chem, 2012)

Columns and labels:
[1] = Inhibition of HCV NS5B polymerase; set-up: species or system Hepacivirus hominis
[2] = Antiviral activity against BVDV1 NADL ATCC VR-534 infected in MDBK cells assessed as inhibition of virus-induced cytopathogenicity after 3 to 4 days by MTT assay; assay type: functional, cell-based, Bovine viral diarrhea virus 1-NADL; details: Bovine viral diarrhea virus isolates and strains, ATCC VR-534, MDBK
How it was run: (§1)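 BHK (5×10^4/well) or MDBK (3×10^4/well) cells grown to confluent monolayers overnight, infected at m.o.i. 0.01 in maintenance MEM-Earl with 0.5% inactivated FBS. Serially diluted compounds added after 1 h. Viability read by MTT after 3–4 days at 37 °C. Values are expressed as % of untreated controls, and EC50 is derived by linear regression. Duplicate samples.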

Vaccinia virus = test: Antiviral activity against Vaccinia virus Elstree-Lister ATCC VR-1549 infected in african green monkey Vero-76 cells assessed as reduction in viral plaque after 3 days by crystal violet staining; assay type: functional, organism-based; details: Orthopoxvirus vaccinia, Elstree-Lister ATCC VR-1549, Vero 76, 72 h
Poliovirus 1 = test: Antiviral activity against Polio virus type 1 strain sabin ATCC VR-1562 infected in african green monkey Vero-76 cells assessed as reduction in viral plaque after 2 days by crystal violet staining; assay type: functional, cell-based, Human poliovirus 1 strain Sabin; details: Enterovirus C, ATCC VR-1562, Vero 76, 48 h
[3] = tested on: Mammalian orthoreovirus 1; test: Antiviral activity against Reovirus 1 3651 ATCC VR-214 infected in BHK21 cells assessed as inhibition of virus-induced cytopathogenicity after 3 to 4 days by MTT assay; assay type: functional, organism-based; details: Mammalian orthoreovirus 1, 3651 ATCC VR-214, BHK-21; how it was run: as §1
[4] = Cytotoxicity against MDBK cells after 48 to 96 hrs by MTT assay; assay type: cell-based, Bos taurus; details: cattle
How it was run: (§2)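 Mock-infected MDBK (6×10^5 cells/mL, MEM-E with 10% horse serum) or BHK (1×10^6 cells/mL, MEM-E with 10% FBS) cells incubated with serial compound dilutions at 37 °C and 5% CO2. Viability measured by MTT after 48–96 h. CC50 by linear regression against untreated controls.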

[5] = Cytotoxicity against BHK21 cells by MTT assay; assay type: cell-based, Mesocricetus auratus; details: hamster, BHK-21 cells; how it was run: as §2
Yellow fever virus = test: Antiviral activity against Yellow fever virus 17D infected in BHK21 cells assessed as inhibition of virus-induced cytopathogenicity after 3 to 4 days by MTT assay; assay type: functional, cell-based; details: BHK-21
[6] = Cytotoxicity against human MT4 cells after 96 hrs by MTT assay; assay type: cell-based
How it was run: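 Exponentially growing MT-4 cells seeded at 1×10^5 cells/mL in RPMI-1640 with 10% FBS and incubated with serial compound dilutions at 37 °C and 5% CO2. Viability measured by MTT after 96 h. CC50 by linear regression against untreated controls.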

[7] = tested on: Vesicular stomatitis Indiana virus; test: Antiviral activity against Vesicular stomatitis virus indiana ATCC VR-1540 infected in african green monkey Vero-76 cells assessed as reduction in viral plaque after 2 days by crystal violet staining; assay type: functional, organism-based; details: ATCC VR-1540, Vero 76, 48 h
Coxsackievirus B5 = test: Antiviral activity against Coxsackie virus type B5 Ohio-1 ATCC VR-29 infected in african green monkey Vero-76 cells assessed as reduction in viral plaque after 3 days by crystal violet staining; assay type: functional, organism-based; details: Enterovirus B, Ohio-1 ATCC VR-29, Vero 76, 72 h
How it was run: (§3)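 Vero-76 monolayers (2×10^5 cells/well) infected for 2 h at 50–100 PFU/well. Unadsorbed virus removed. D-MEM with 1% inactivated FBS, 0.75% methylcellulose and serial compound dilutions added. Incubation at 37 °C for 3 days (CVB-5, HSV-1) or 5 days (RSV). Fixed and stained with 50% ethanol/0.8% crystal violet, then plaques counted. EC50 by linear regression versus untreated controls.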

[8] = tested on: Human immunodeficiency virus 1; test: Antiviral activity against HIV1 3B infected in human MT4 cells assessed as inhibition of virus-induced cytopathogenicity after 4 days by MTT assay; assay type: functional, organism-based; details: Human immunodeficiency virus 1, 3B, MT4, 96 h
How it was run: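 MT-4 cells (1×10^4/well) in RPMI with serial compound dilutions, infected with HIV-1 IIIB at 100 CCID50 (m.o.i. 0.01). Viability measured by MTT after 4 days at 37 °C. EC50 for 50% protection from cytopathogenicity obtained by linear regression against untreated controls.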

[9] = Cytotoxicity against african green monkey Vero 76 cells after 48 to 96 hrs by MTT assay; assay type: cell-based; details: chlorocebus sabaeus
Human alphaherpesvirus 1 = test: Antiviral activity against Herpes simplex virus type 1 KOS ATCC VR-1493 infected in african green monkey Vero-76 cells assessed as reduction in viral plaque after 3 days by crystal violet staining; assay type: functional, organism-based; details: Human alphaherpesvirus 1, KOS ATCC VR1493, Vero 76, 72 h; how it was run: as §3
[10] = Antiviral activity against Human respiratory syncytial virus A2 ATCC VR-1540 infected in african green monkey Vero-76 cells assessed as reduction in viral plaque after 5 days by crystal violet staining; assay type: functional, cell-based; details: ATCC VR-1540, Vero 76, 120 h; how it was run: as §3
Hepatitis C virus = test: Antiviral activity against Hepatitis C virus genotype 1b infected in human GS4.1 cells assessed as inhibition of viral replication after 72 hrs by ELISA; assay type: functional, organism-based, Hepacivirus hominis
How it was run: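 Huh-7 cells carrying the genotype 1b replicon (GS4.1) seeded at 7.5×10^3/well with two-fold serial dilutions, top 75 µM, for 72 h at 37 °C. Cells fixed in acetone–methanol. NS4A quantified by ELISA with anti-NS4A antibody A-236, peroxidase conjugate and o-phenylenediamine, read at 492 nm. EC50 from four-parameter sigmoidal fit. Replicon-free Huh-7 served as negative control.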

[11] = Cytotoxicity against human GS4.1 cells assessed as decrease in cell viability by Cell Titer glo assay; assay type: cell-based
Coxsackievirus B2 = test: Antiviral activity against Coxsackie virus type B2; assay type: functional, organism-based; details: Enterovirus B

SMILES	IC50 [1]	EC50 [2]	EC50 (Vaccinia virus)	EC50 (Poliovirus 1)	EC50 [3]	CC50 [4]	CC50 [5]	EC50 (Yellow fever virus)	CC50 at 96 h [6]	EC50 [7]	EC50 (Coxsackievirus B5)	EC50 [8]	CC50 [9]	EC50 (Human alphaherpesvirus 1)	EC50 [10]	EC50 (Hepatitis C virus)	CC50 [11]	EC50 (Coxsackievirus B2)
O=C(O)c1ccc2c(c1)nc(-c1ccccn1)n2C1CCCCC1	4.3 µM	–	–	–	–	–	–	–	–	–	–	–	–	–	–	–	–	–
O=C(O)c1ccc2c(c1)nc(-c1ccoc1)n2C1CCCCC1	1.6 µM	–	–	–	–	–	–	–	–	–	–	–	–	–	–	–	–	–
C/C(=N\NC(N)=S)c1ccc2c(c1)nc(-c1ccc(Cl)cc1)n2C1CCCCC1	–	> 100 µM	> 100 µM	> 100 µM	> 100 µM	> 100 µM	> 100 µM	> 100 µM	17 µM	> 100 µM	> 100 µM	≥ 17 µM	> 100 µM	> 100 µM	> 100 µM	–	–	–
COc1ccc(-c2nc3cc(C(C)O)ccc3[nH]2)c(OC)c1 (centres undefined)	–	> 100 µM	> 100 µM	> 100 µM	> 100 µM	> 100 µM	> 100 µM	> 100 µM	≥ 100 µM	> 100 µM	> 100 µM	> 100 µM	> 100 µM	> 100 µM	> 100 µM	–	–	–
COc1ccc(-c2nc3cc(/C(C)=N/O)ccc3[nH]2)c(OC)c1	–	17 µM	> 100 µM	> 100 µM	> 100 µM	> 100 µM	> 100 µM	> 100 µM	≥ 100 µM	> 100 µM	43 µM	> 100 µM	> 100 µM	> 100 µM	> 100 µM	–	–	–
COc1ccc(-c2nc3cc(/C(C)=N/NC(N)=S)ccc3[nH]2)c(OC)c1	–	0.8 µM	–	> 100 µM	> 28 µM	> 100 µM	28 µM	> 28 µM	72 µM	> 100 µM	> 100 µM	> 72 µM	> 100 µM	> 100 µM	> 100 µM	1.11 µM	11.3 µM	–
CC(=O)c1ccc2c(c1)nc(-c1ccccc1)n2C1CCCCC1	–	60 µM	> 80 µM	> 80 µM	> 100 µM	> 100 µM	100 µM	13.2 µM	37 µM	> 80 µM	> 80 µM	> 37 µM	80 µM	> 80 µM	25 µM	–	–	–
CC(=O)c1ccc2c(c1)nc(-c1ccc(Cl)cc1)n2C1CCCCC1	–	23 µM	> 100 µM	> 100 µM	> 100 µM	> 100 µM	> 100 µM	> 100 µM	58 µM	> 100 µM	> 100 µM	> 58 µM	> 100 µM	> 100 µM	> 100 µM	–	–	–
CC(=O)c1ccc2c(c1)nc(-c1ccc(C(F)(F)F)cc1)n2C1CCCCC1	–	23 µM	> 35 µM	> 35 µM	> 33 µM	52 µM	33 µM	> 33 µM	41 µM	> 35 µM	> 35 µM	> 41 µM	35 µM	> 35 µM	20 µM	–	–	–
COc1ccc(-c2nc3cc(C(C)=O)ccc3n2C2CCCCC2)cc1	–	21 µM	> 30 µM	> 30 µM	> 100 µM	> 100 µM	> 100 µM	13.4 µM	27 µM	> 30 µM	> 30 µM	> 27 µM	30 µM	> 30 µM	> 30 µM	–	–	–
COc1ccc(-c2nc3cc(C(C)=O)ccc3n2C2CCCCC2)c(OC)c1	–	> 21 µM	> 70 µM	> 70 µM	> 85 µM	21 µM	8.5 µM	> 8.5 µM	21 µM	> 70 µM	> 70 µM	> 21 µM	70 µM	> 70 µM	> 70 µM	–	–	–
C/C(=N\NC(N)=S)c1ccc2c(c1)nc(-c1ccccc1)n2C1CCCCC1	–	4.5 µM	> 20 µM	> 20 µM	> 38 µM	24 µM	38 µM	9 µM	20 µM	> 20 µM	> 20 µM	10 µM	20 µM	> 20 µM	> 20 µM	–	–	–
C/C(=N\NC(N)=S)c1ccc2c(c1)nc(-c1ccc(C(F)(F)F)cc1)n2C1CCCCC1	–	> 100 µM	> 100 µM	> 100 µM	> 100 µM	> 100 µM	> 100 µM	> 100 µM	30 µM	> 100 µM	> 100 µM	≥ 30 µM	> 100 µM	> 100 µM	> 100 µM	–	–	–
COc1ccc(-c2nc3cc(/C(C)=N/NC(N)=S)ccc3n2C2CCCCC2)c(OC)c1	–	4 µM	> 20 µM	> 20 µM	> 17 µM	> 100 µM	17 µM	> 17 µM	17 µM	> 20 µM	> 20 µM	≥ 17 µM	20 µM	> 20 µM	> 20 µM	–	–	–
C/C(=N\NC(N)=S)c1ccc2[nH]c(-c3ccoc3)nc2c1	–	8 µM	> 100 µM	100 µM	> 100 µM	> 100 µM	> 100 µM	> 100 µM	86 µM	> 100 µM	> 100 µM	> 86 µM	100 µM	> 100 µM	> 100 µM	–	–	–
CC(=O)c1ccc2[nH]c(-c3ccc(-c4ccc([N+](=O)[O-])cc4)cc3)nc2c1	–	–	–	–	–	–	–	0.5 µM	–	–	–	–	–	–	–	–	–	1 µM
Nc1ccc(/C=C/c2nc3ccccc3[nH]2)cc1	–	–	–	–	–	–	–	–	–	–	–	–	–	–	–	–	–	7 µM
Nc1ccc(/C=C/c2nc3cc(Cl)ccc3[nH]2)cc1	–	–	–	–	–	–	–	–	–	–	–	–	–	–	–	–	–	7 µM
